In experiment [1] the target is T1, Amine oxidase [flavin-containing] A (Homo sapiens, UniProt P21397).
T1 sequence (P21397 whole entry): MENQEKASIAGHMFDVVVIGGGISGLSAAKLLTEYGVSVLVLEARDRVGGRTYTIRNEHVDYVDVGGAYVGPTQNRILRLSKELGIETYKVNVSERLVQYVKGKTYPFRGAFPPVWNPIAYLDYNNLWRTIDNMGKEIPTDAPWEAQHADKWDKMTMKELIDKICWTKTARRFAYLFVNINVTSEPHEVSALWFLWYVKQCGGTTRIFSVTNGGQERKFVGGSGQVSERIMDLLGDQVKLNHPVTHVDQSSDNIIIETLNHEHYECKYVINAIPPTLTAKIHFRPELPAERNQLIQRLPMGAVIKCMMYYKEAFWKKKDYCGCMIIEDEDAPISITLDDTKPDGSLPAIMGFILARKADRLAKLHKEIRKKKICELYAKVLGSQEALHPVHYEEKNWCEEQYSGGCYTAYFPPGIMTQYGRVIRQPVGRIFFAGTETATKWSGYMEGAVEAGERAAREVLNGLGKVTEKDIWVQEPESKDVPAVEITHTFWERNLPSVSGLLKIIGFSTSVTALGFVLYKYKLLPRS
The experiment in a line: Inhibition of human recombinant MAO-A at 1 nM using tyramine as substrate preincubated with enzyme for 30 mins followed by incubation with substrate for 30 mins by Amplex Red reagent based fluorometric method relative to control. To be noted: 0.5 h, time 60 min. Put shortly:
(§1)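 Recombinant hMAO-A at 0.5 U/mL in phosphate buffer. Inhibitors are dissolved in 2% DMSO and preincubated with enzyme at 37 °C for 30 min. The working solution is then added: horseradish peroxidase, Amplex (Ampliflu) red and tyramine. Fluorescence (Ex/Em 535/587 nm) is read at 5-min intervals over 30 min at 37 °C. Controls use 2% DMSO. Background without enzyme is subtracted. Peroxidase interference is checked with H2O2.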

Experiment [2] deals with T1, Amine oxidase [flavin-containing] A. The experiment in a line: Inhibition of human recombinant MAO-A at 0.01 nM using tyramine as substrate preincubated with enzyme for 30 mins followed by incubation with substrate for 30 mins by Amplex Red reagent based fluorometric method relative to control. To be noted: 0.5 h, time 60 min. Put shortly: as §1
For experiment [3] the target is unchanged. The experiment in a line: Inhibition of human recombinant MAO-A at 1 uM using tyramine as substrate preincubated with enzyme for 30 mins followed by incubation with substrate for 30 mins by Amplex Red reagent based fluorometric method relative to control. As to conditions: 0.5 h, time 60 min. Put shortly: as §1
Experiment [4] deals with T2, Amine oxidase [flavin-containing] B (Homo sapiens, UniProt P27338).
T2 sequence (P27338 whole entry): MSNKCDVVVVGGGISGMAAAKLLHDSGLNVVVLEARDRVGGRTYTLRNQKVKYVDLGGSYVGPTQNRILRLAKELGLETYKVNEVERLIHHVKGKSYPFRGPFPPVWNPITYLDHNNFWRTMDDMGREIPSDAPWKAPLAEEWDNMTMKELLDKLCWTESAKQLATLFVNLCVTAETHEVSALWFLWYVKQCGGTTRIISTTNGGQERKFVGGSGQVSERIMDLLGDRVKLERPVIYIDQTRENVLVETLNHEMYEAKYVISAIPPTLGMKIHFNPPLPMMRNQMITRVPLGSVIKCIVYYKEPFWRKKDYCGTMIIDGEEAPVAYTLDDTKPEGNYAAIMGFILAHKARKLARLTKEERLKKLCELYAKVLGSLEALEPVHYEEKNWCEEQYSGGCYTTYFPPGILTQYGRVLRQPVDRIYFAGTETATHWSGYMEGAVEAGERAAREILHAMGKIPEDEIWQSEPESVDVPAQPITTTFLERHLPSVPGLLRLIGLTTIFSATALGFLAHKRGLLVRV
The experiment in a line: Inhibition of human recombinant MAO-B at 1 mM using tyramine as substrate preincubated with enzyme for 30 mins followed by incubation with substrate for 30 mins by Amplex Red reagent based fluorometric method relative to control. To be noted: 0.5 h, read-out: INH.

Experiment [5] addresses T1, Amine oxidase [flavin-containing] A. The experiment in a line: Inhibition of human recombinant MAO-A at 100 uM using tyramine as substrate preincubated with enzyme for 30 mins followed by incubation with substrate for 30 mins by Amplex Red reagent based fluorometric method relative to control. To be noted: 0.5 h, time 60 min. Put shortly: as §1
Experiment [6] has the same target. The experiment in a line: Inhibition of human recombinant MAO-A at 0.01 uM using tyramine as substrate preincubated with enzyme for 30 mins followed by incubation with substrate for 30 mins by Amplex Red reagent based fluorometric method relative to control. As to conditions: 0.5 h, time 60 min. A digest of the protocol:
as §1

Experiment [7] shares this target. The experiment in a line: Inhibition of human recombinant MAO-A at 1 mM using tyramine as substrate preincubated with enzyme for 30 mins followed by incubation with substrate for 30 mins by Amplex Red reagent based fluorometric method relative to control. As to conditions: 0.5 h, time 60 min. Put shortly:
as §1

For experiment [8] the target is unchanged. The experiment in a line: Inhibition of human recombinant MAO-A at 0.1 uM using tyramine as substrate preincubated with enzyme for 30 mins followed by incubation with substrate for 30 mins by Amplex Red reagent based fluorometric method relative to control. To be noted: 0.5 h, time 60 min. A digest of the protocol:
as §1

The target is the same in experiment [9]. The experiment in a line: Inhibition of human recombinant MAO-A at 0.1 nM using tyramine as substrate preincubated with enzyme for 30 mins followed by incubation with substrate for 30 mins by Amplex Red reagent based fluorometric method relative to control. To be noted: 0.5 h, time 60 min. A digest of the protocol:
as §1

For experiment [10] the target is unchanged. The experiment in a line: Inhibition of human recombinant MAO-A using tyramine as substrate preincubated with enzyme for 30 mins followed by incubation with substrate for 30 mins by Amplex Red reagent based fluorometric method. Put shortly: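 Recombinant hMAO-A at 0.5 U/mL in phosphate buffer. Inhibitors are dissolved in 2% DMSO and preincubated with enzyme at 37 °C for 30 min. The working solution is then added: horseradish peroxidase, Amplex (Ampliflu) red and tyramine. Controls use 2% DMSO. Background without enzyme is subtracted. Peroxidase interference is checked with H2O2.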

Experiment [11] addresses T2, Amine oxidase [flavin-containing] B. In words: Inhibition of human recombinant MAO-B at 100 uM using tyramine as substrate preincubated with enzyme for 30 mins followed by incubation with substrate for 30 mins by Amplex Red reagent based fluorometric method relative to control. To be noted: 0.5 h, read-out: INH.
In experiment [12] the target is T1, Amine oxidase [flavin-containing] A. The experiment in a line: Inhibition of human recombinant MAO-A at 10 uM using tyramine as substrate preincubated with enzyme for 30 mins followed by incubation with substrate for 30 mins by Amplex Red reagent based fluorometric method relative to control. As to conditions: 0.5 h, time 60 min. A digest of the protocol:
as §1

The structures appear in SMILES notation.

For five compounds, inhibition and IC50 results are on record in ChEMBL document CHEMBL4699429, “Novel 1,3,4-thiadiazole compounds as potential MAO-A inhibitors - design, synthesis, biological evaluation and molecular modelling” (RSC Med Chem, 2020).

The term IC50 denotes the concentration at which inhibition is half-maximal. Take `CC(C)Nc1nnc(SCC(=O)N(Cc2cccc([N+](=O)[O-])c2)c2ccc(F)cc2)s1`: the inhibition at 0.001 µM in experiment [1] amounted to 13.6%. Further, in experiment [2], the inhibition at 10 pM amounted to 6.87%. In experiment [3], the inhibition at 1 µM came out at 46%. For the same compound, the values for the inhibition at 1000 µM in experiment [4] and in experiment [7] were 36% and 92.5%, respectively. The inhibition at 100 µM in experiment [5] was 89.1%; in experiment [11] it was 28.5%. Besides, the inhibition at 0.01 µM in [6] stood at 23.9%. Also, the inhibition at 0.1 µM in experiment [8] worked out at 43%. The inhibition at 0.0001 µM in experiment [9] was 10.8%. For the same compound, in experiment [10], the IC50 turned out to be 1.07 µM. The inhibition at 10 µM in experiment [12] was found to be 86.1%.

Regarding `O=C(CSc1nnc(Nc2ccccc2)s1)N(Cc1cccc([N+](=O)[O-])c1)c1ccc(F)cc1`, the inhibition at 1000 µM was 43.1% in experiment [4] and 89.5% in experiment [7]. Also, the values for the inhibition at 100 µM in experiment [5] and in experiment [11] were 41.4% and 20.7%, respectively.

`CCNc1nnc(SCC(=O)N(Cc2cccc([N+](=O)[O-])c2)c2ccc(F)cc2)s1`: in experiment [1], the inhibition at 0.001 µM is 21%. Further, in experiment [2], the inhibition at 10 pM was found to be 10.3%. Moreover, in experiment [3], the inhibition at 1 µM was 61.9%. The inhibition at 1000 µM came to 41.3% in [4] and 93.6% in experiment [7]. In addition, the inhibition at 100 µM is 89.5% in experiment [5] and 22.4% in experiment [11]. In experiment [6], the inhibition at 0.01 µM is 30.3%. Moreover, the inhibition at 0.1 µM in experiment [8] came to 42.1%. For the same compound, the inhibition at 0.0001 µM in experiment [9] was 14.2%. Also, in experiment [10], the IC50 stood at 0.336 µM. Besides, in experiment [12], the inhibition at 10 µM is 74.1%.

For `CCCNc1nnc(SCC(=O)N(Cc2cccc([N+](=O)[O-])c2)c2ccc(F)cc2)s1`, the inhibition at 0.001 µM in [1] is 20.5%. For the same compound, the inhibition at 10 pM in experiment [2] came to 8.5%. Further, the inhibition at 1 µM in experiment [3] stood at 62.3%. For the same compound, the values for the inhibition at 1000 µM in [4] and in experiment [7] were 42.7% and 95%, respectively. For the same compound, the inhibition at 100 µM in experiment [5] is 91.1%; in experiment [11], 26.8%. Moreover, the inhibition at 0.01 µM in experiment [6] worked out at 25.1%. For the same compound, the inhibition at 0.1 µM in experiment [8] turned out to be 45.1%. The inhibition at 0.0001 µM in [9] turned out to be 12%. Further, in experiment [10], the 50% inhibitory concentration (IC50) is 0.241 µM. Moreover, the inhibition at 10 µM in experiment [12] turned out to be 78.3%.

For `CCCCNc1nnc(SCC(=O)N(Cc2cccc([N+](=O)[O-])c2)c2ccc(F)cc2)s1`, the inhibition at 0.001 µM in experiment [1] is 19.7%. In addition, the inhibition at 10 pM in [2] turned out to be 6.94%. Besides, in experiment [3], the inhibition at 1 µM worked out at 47.3%. For the same compound, the inhibition at 1000 µM in experiment [4] turned out to be 40.6%; in experiment [7], 90.5%. The inhibition at 100 µM in [5] was found to be 82.3%; in experiment [11], 34.3%. Further, in experiment [6], the inhibition at 0.01 µM amounted to 30%. Besides, the inhibition at 0.1 µM in experiment [8] came to 33.6%. The inhibition at 0.0001 µM in [9] is 11.1%. In addition, the IC50 in experiment [10] amounted to 1.17 µM. Further, the inhibition at 10 µM in [12] is 76%.
